Results: ChEMBL document CHEMBL1152513, “Synthesis and characterizations of novel quinoline derivatives having mixed ligand activities at the kappa and mu receptors: Potential therapeutic efficacy against morphine dependence” (Bioorg Med Chem, 2009)
The source made the active and inactive calls. The calls are words filed in the database; no cut-off is given here.

Experiments:
[1] = target: Kappa-type opioid receptor (Homo sapiens) (UniProt P41145); test: Displacement of [3H]dynorphin from human kappa opioid receptor expressed in C6 giloma cells measured total binding per mg of protein at 5 uM; format: cell-based
Kappa-type opioid receptor (Homo sapiens), sequence (P41145 whole entry): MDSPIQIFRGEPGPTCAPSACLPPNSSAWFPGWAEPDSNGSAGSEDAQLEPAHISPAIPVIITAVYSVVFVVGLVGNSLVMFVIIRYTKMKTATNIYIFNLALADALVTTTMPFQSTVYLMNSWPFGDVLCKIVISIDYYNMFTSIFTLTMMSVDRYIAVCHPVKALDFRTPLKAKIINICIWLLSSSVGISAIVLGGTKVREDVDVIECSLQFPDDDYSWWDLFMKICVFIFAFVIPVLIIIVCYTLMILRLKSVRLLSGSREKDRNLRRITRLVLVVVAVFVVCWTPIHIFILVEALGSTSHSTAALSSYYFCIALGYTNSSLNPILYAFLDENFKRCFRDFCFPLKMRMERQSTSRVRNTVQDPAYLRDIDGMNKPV
Outline: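 Membranes from C6 glioma cells stably transfected with human KOR (G418 selected), harvested in PBS, homogenized in 50 mM Tris–HCl pH 7.4 and spun at 30,000g. Nonspecific binding defined with 10 µM U50488H. Read by filtration and counting.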

[2] = species: Rattus norvegicus; test: Induction of ERK phosphorylation in rat primary astrocyte at 40 uM after 10 mins
Outline: (§1)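 Primary astrocytes from neocortex of newborn rat pups (<24 h), grown 10 days, then serum-starved 48 h. Treated 10 min at 40 µM; antagonists added 1 h before stimulation. pERK1/2 measured by western blot, 40 µg protein/lane, 10% SDS-PAGE, anti-p-ERK at 1:1000. Mean ± SEM of at least 3 blots, compared with untreated control.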

[3] = system: Mus musculus; test: Inhibition of naloxone-induced stereotype jumping in morphine treated mouse at 20 mg/kg, iv for 6 days; format: functional, organism-based; parameters: dose 20 mg/kg
[4] = target: Mu-type opioid receptor (Rattus norvegicus) (UniProt P33535); test: Displacement of [3H]DAMGO from mu opioid receptor in rat brain measured total binding per mg of protein at 5 uM; format: tissue-based
Mu-type opioid receptor (Rattus norvegicus), sequence (P33535 whole entry): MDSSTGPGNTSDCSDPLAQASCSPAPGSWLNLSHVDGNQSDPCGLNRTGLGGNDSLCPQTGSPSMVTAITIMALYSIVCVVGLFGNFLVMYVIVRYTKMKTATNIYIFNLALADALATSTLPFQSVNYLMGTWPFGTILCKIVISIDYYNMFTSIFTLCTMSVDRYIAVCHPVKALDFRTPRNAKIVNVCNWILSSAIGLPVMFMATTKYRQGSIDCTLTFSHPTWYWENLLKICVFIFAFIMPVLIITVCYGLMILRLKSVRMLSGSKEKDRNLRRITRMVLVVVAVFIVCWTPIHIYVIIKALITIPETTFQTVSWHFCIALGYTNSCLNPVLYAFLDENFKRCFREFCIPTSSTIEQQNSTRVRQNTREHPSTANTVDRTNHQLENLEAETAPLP

[5] = species: Rattus norvegicus; test: Induction of ERK phosphorylation in rat primary astrocyte at 40 uM after 10 mins in presence of naloxone; outline: as §1
[6] = system: Mus musculus; test: Inhibition of naloxone-induced weight loss in mouse at 20 mg/kg, iv for 6 days; format: functional, organism-based; parameters: dose 20 mg/kg

Compound	Activity [1] [%]	Activity [2]	Activity [3]	Activity [4] [%]	Activity [5]	Activity [6]
Cc1cc(NCC(=O)Nc2ccccc2)c2ccccc2n1	38	Active	Active	30	inactive	–
Cc1cc(NCC(=O)Nc2cc(Cl)ccc2Cl)c2ccccc2n1	74	Active	–	66	–	–
C[C@@H](NC(=O)[C@@H](N)Cc1ccc(O)cc1)C(=O)NCC(=O)N(C)[C@@H](Cc1ccccc1)C(=O)NCCO	–	–	–	76	–	–
Cc1ccc(NC(=O)CCNc2cc(C)nc3ccccc23)cc1	56	Active	–	23	–	–
Cc1ccc(NC(=O)CNc2cc(C)nc3ccccc23)cc1	90	Active	Active	47	–	–
Cc1cc(N(CC(=O)NC2CCCCC2)CC(=O)NC2CCCCC2)c2ccccc2n1	114	Active	–	53	–	–
Cc1cc(NC(=O)C(Cl)Cl)c2ccccc2n1	77	Active	–	106	–	–
Cc1cc(NCC(=O)Nc2ccccc2Cl)c2ccccc2n1	52	Active	Active	52	–	–
Cc1cc(N)c2ccccc2n1	71	Active	–	95	–	–
COc1ccc(NC(=O)CNc2cc(C)nc3ccccc23)cc1	44	Active	–	27	–	–
Cc1ccc(C(=O)Nc2cc(C)nc3ccccc23)cc1	58	Active	Active	62	–	Active
O=C(CCCl)Nc1ccccc1	59	Active	–	61	–	Active
